In ChEMBL document CHEMBL2069262, “Stimulation of Glucose-Dependent Insulin Secretion by a Potent, Selective sst3 Antagonist” (ACS Med Chem Lett, 2012):
Active and inactive are the calls of the source. No cut-off for these calls is given here. Positions of bridges follow the written chain, without caps; N, C: chain ends. Non-standard residues stand in square brackets, D forms with d. Residues, ends and D or L forms follow the SMILES beside them. *: point of attachment. Threoninol(2S,3R) = C[C@@H](O)[C@H](CO)N*

Legend:
[1] = Half life in C57BL/6N mouse at 1 mg/kg, iv and 2 mg/kg, po; format: ADME, organism-based; settings: in vivo
[2] = Oral bioavailability in C57BL/6N mouse at 2 mg/kg; format: ADME, organism-based; settings: in vivo
[3] = Clearance in C57BL/6N mouse at 1 mg/kg, iv and 2 mg/kg, po; format: ADME, organism-based; settings: in vivo
[4] = Volume of distribution at steady state in C57BL/6N mouse at 1 mg/kg, iv and 2 mg/kg, po; format: ADME, organism-based; settings: in vivo, read-out: Vdss
[5] = Cmax in C57BL/6N mouse at 2 mg/kg, po; format: ADME, organism-based; design: dose 2 mg/kg, route oral; settings: in vivo
[6] = biological target: Voltage-gated L-type calcium channel (Homo sapiens, UniProt Q13936+Q13698+Q01668+O60840); experiment: Binding affinity to L-type calcium channel
Mus musculus [7] = experiment: Dose normalized AUC in C57BL/6N mouse at 2 mg/kg, po; format: ADME, organism-based; design: dose 2 mg/kg, route oral; settings: in vivo
[8] = biological target: T1, Somatostatin receptor type 3 (Homo sapiens, UniProt P32745); experiment: Displacement of [125I]SS-14 from human SST3 receptor expressed in CHO cells after 60 mins by scintillation counting; format: cell-based
T1 sequence (P32745 whole entry): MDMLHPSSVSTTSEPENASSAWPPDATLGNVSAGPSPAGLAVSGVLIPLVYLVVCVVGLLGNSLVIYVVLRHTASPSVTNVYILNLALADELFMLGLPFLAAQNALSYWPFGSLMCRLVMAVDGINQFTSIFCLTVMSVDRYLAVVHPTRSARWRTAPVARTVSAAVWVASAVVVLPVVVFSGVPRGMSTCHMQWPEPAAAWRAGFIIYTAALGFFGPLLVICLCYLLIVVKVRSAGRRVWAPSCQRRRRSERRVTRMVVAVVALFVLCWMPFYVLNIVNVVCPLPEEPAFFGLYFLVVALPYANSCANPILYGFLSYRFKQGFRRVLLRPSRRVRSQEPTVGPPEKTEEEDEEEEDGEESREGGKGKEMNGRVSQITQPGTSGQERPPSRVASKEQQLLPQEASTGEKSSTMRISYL

Mus musculus [9] = experiment: Antidiabetic activity in lean C57BL/6N mouse assessed as reduction in dextrose-induced glucose excursion at 2 mg/kg, po administered 1 hr before dextrose challenge measured by oral glucose tolerance test; format: functional; design: scale not given: the % may be the effect or the level left
In short: (§1)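 Lean C57BL/6N Tac mice were fasted 5–6 h, then given test agent at 2 or 10 mg/kg 1 h before a dextrose challenge. Glucose tolerance was tested with ip dextrose (ipGTT) or oral dextrose (OGTT). Blood glucose excursion was followed and compared with dextrose alone.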

Mus musculus [10] = experiment: Antidiabetic activity in wild-type lean C57BL/6N mouse assessed as elevation in plasma insulin level at 10 mg/kg, po administered 1 hr before dextrose challenge measured after 10 mins; format: functional
In short: (§2)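 Wild-type and sst3 knockout mice were predosed at −60 min with 10 mg/kg, then given a dextrose challenge. Plasma insulin was measured 10 min after dextrose. n = 5.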

[11] = biological target: T2, Somatostatin receptor type 3 (Mus musculus, UniProt P30935); experiment: Antagonist activity at mouse SST3 receptor expressed in CHO cells assessed as inhibition of forskolin/SS-14-stimulated cAMP accumulation preincubated for 15 mins before SS-14 challenge measured after 1 hr by time-resolved fluorescence analysis; format: functional, cell-based
T2 sequence (P30935 whole entry): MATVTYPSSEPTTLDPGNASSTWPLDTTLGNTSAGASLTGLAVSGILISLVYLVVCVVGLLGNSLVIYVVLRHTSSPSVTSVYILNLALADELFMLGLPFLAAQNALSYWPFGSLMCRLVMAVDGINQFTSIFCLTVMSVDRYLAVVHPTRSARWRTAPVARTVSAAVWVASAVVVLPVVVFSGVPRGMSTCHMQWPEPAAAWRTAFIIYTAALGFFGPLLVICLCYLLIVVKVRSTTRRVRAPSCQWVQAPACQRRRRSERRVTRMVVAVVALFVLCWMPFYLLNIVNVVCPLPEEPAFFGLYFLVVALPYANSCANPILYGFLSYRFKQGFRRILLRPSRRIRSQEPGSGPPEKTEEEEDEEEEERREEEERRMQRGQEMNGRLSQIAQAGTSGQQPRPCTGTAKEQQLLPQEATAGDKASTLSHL
In short: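 Functional antagonism at mouse sst3 against SS-14, run as a cAMP accumulation challenge after the test molecule is prebound. Read-out is IC50.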

[12] = biological target: T2, Somatostatin receptor type 3; experiment: Displacement of [125I]SS-14 from mouse SST3 receptor expressed in CHO cells after 60 mins by scintillation counting; format: cell-based
In short: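 Competition binding at mouse sst3, read at steady-state equilibrium. Read-out is IC50.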

Mus musculus [13] = experiment: Antidiabetic activity in sst3-knockout lean C57BL/6N mouse assessed as elevation in plasma insulin level at 10 mg/kg, po administered 1 hr before dextrose challenge measured after 10 mins; format: functional, organism-based; design: dose 10 mg/kg; in short: as §2
Mus musculus [14] = experiment: Antidiabetic activity in lean C57BL/6N mouse assessed as reduction in dextrose-induced glucose excursion at 10 mg/kg, po administered 1 hr before dextrose challenge measured by oral glucose tolerance test; format: functional; design: scale not given: the % may be the effect or the level left; in short: as §1
Mus musculus [15] = experiment: Antidiabetic activity in sst3-wild-type lean C57BL/6N mouse assessed as reduction in dextrose-induced glucose excursion at 10 mg/kg, po administered 1 hr before dextrose challenge measured by intraperitoneal glucose tolerance test; format: functional; design: scale not given: the % may be the effect or the level left
In short: (§3)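 Wild-type and sst3 knockout mice were studied side by side in an ipGTT. They were predosed with 10 mg/kg 1 h before a 2 g/kg dextrose challenge. Read-out was total blood glucose AUC, compared with dextrose alone.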

Mus musculus [16] = experiment: Antidiabetic activity in lean C57BL/6N mouse assessed as reduction in dextrose-induced glucose excursion at 10 mg/kg, po administered 1 hr before dextrose challenge measured by intraperitoneal glucose tolerance test; format: functional; design: scale not given: the % may be the effect or the level left; in short: as §1
Mus musculus [17] = experiment: Antidiabetic activity in po dosed lean C57BL/6N mouse assessed as reduction in dextrose-induced glucose excursion administered 1 hr before dextrose challenge measured by glucose tolerance test; format: functional, organism-based; in short: as §1
Mus musculus [18] = experiment: Antidiabetic activity in sst3-knockout lean C57BL/6N mouse assessed as reduction in dextrose-induced glucose excursion at 10 mg/kg, po administered 1 hr before dextrose challenge measured by intraperitoneal glucose tolerance test; format: functional, organism-based; design: dose 10 mg/kg; in short: as §3
[19] = Activation of glucose-stimulated insulin secretion in C57BL/6J mouse pancreatic islets at 10 uM after 1 hr by ELISA in presence of 2 mM glucose; format: functional; settings: Pancreatic islet
In short: (§4)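 Pancreatic islets were isolated from normal C57BL/6J mice. Insulin secretion was measured at 2 and 16 mM glucose. Treatments were test agent at 10 μM, octreotide at 50 nM, the two combined, DMSO as negative control and GLP-1 at 10 nM as positive control. n = 4.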

[20] = biological target: Somatostatin receptor type 2 (Homo sapiens, UniProt P30874); experiment: Binding affinity to human SST2 receptor expressed in CHO cells; format: cell-based
Somatostatin receptor type 2 (Homo sapiens, UniProt P30874), sequence (P30874 whole entry): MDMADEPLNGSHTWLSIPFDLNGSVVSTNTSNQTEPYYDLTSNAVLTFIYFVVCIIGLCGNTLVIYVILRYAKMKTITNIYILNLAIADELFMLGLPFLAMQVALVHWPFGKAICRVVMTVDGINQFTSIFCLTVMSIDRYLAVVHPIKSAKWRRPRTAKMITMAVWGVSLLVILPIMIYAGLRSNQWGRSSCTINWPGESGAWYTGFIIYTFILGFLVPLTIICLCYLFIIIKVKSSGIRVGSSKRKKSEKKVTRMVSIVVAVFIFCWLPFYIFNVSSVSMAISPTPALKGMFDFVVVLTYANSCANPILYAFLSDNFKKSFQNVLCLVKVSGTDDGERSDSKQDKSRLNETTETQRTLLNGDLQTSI

[21] = biological target: Somatostatin receptor type 1 (Homo sapiens, UniProt P30872); experiment: Binding affinity to human SST1 receptor expressed in CHO cells; format: cell-based
Somatostatin receptor type 1 (Homo sapiens, UniProt P30872), sequence (P30872 whole entry): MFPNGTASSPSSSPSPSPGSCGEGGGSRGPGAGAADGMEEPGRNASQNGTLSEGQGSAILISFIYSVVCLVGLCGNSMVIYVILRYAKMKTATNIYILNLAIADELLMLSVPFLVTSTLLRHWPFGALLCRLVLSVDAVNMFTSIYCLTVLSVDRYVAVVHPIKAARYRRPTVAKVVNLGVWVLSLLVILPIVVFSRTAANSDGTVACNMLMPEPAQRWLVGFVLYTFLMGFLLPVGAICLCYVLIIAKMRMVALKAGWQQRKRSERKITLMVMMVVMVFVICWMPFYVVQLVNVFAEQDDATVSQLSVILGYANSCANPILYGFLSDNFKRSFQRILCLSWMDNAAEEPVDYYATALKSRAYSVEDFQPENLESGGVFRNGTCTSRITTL

[22] = biological target: Somatostatin receptor type 5 (Homo sapiens, UniProt P35346); experiment: Binding affinity to human SST5 receptor expressed in CHO cells; format: cell-based
Somatostatin receptor type 5 (Homo sapiens, UniProt P35346), sequence (P35346 whole entry): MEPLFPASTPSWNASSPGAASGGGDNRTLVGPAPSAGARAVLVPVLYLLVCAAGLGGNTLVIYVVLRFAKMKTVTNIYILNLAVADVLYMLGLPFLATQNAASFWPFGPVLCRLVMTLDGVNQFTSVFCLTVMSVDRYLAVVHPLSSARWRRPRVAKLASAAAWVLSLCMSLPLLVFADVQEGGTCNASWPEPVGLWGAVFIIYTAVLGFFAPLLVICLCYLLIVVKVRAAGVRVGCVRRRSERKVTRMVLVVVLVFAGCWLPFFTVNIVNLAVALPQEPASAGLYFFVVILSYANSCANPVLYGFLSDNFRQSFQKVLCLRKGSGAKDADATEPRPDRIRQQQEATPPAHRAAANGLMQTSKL

[23] = biological target: T3, Somatostatin receptor type 5 (Mus musculus, UniProt O08858); experiment: Binding affinity to mouse SST5 receptor expressed in CHO cells; format: cell-based
T3 sequence (O08858 whole entry): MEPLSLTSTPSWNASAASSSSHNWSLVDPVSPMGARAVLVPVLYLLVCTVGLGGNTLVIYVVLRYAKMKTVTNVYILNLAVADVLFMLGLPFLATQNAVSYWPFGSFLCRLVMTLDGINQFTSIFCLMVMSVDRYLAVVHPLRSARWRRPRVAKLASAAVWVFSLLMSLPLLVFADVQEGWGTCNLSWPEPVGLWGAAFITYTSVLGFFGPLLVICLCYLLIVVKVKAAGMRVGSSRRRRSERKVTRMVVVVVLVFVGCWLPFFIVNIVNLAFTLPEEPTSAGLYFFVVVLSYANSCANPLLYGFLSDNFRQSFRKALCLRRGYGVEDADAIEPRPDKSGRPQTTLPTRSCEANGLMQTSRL

[24] = biological target: T1, Somatostatin receptor type 3; format: functional, cell-based, CHO
[25] = Activation of glucose-stimulated insulin secretion in C57BL/6J mouse pancreatic islets at 10 uM after 1 hr by ELISA in presence of 16 mM glucose relative to DMSO; format: functional; settings: Pancreatic islet; in short: as §4
[26] = biological target: Somatostatin receptor type 2 (Mus musculus, UniProt P30875); experiment: Binding affinity to mouse SST2 receptor expressed in CHO cells; format: cell-based
Somatostatin receptor type 2 (Mus musculus, UniProt P30875), sequence (P30875 whole entry): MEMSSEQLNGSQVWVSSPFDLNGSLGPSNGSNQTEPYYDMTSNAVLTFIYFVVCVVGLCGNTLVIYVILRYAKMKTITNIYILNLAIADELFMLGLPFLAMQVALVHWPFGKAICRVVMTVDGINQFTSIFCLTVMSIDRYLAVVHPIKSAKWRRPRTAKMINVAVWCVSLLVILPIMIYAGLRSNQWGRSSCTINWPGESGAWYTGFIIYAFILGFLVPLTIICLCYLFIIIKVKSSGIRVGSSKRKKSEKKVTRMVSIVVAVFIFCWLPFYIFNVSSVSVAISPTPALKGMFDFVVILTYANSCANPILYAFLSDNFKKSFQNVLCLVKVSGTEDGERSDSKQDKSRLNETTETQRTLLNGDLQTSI

[27] = biological target: Somatostatin receptor type 1 (Mus musculus, UniProt P30873); experiment: Binding affinity to mouse SST1 receptor expressed in CHO cells; format: cell-based
Somatostatin receptor type 1 (Mus musculus, UniProt P30873), sequence (P30873 whole entry): as the sequence (P30872 whole entry) above, with G25A, G26C, A32S, T385A, T389S counted along it

[28] = biological target: Somatostatin receptor type 4 (Mus musculus, UniProt P49660); experiment: Binding affinity to mouse SST4 receptor expressed in CHO cells; format: cell-based
Somatostatin receptor type 4 (Mus musculus, UniProt P49660), sequence (P49660 as listed by the source): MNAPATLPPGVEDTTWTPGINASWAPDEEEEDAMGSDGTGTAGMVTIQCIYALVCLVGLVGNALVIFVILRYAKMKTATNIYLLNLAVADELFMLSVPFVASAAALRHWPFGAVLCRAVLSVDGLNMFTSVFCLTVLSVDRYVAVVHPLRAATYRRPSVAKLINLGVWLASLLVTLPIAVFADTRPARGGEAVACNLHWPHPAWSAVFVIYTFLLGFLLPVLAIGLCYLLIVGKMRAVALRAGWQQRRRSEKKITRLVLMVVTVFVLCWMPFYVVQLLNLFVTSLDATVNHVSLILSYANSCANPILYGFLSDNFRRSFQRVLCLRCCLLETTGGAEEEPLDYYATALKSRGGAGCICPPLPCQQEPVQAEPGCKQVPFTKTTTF

Mus musculus [29] = experiment: Antidiabetic activity in lean C57BL/6N mouse assessed as reduction in dextrose-induced glucose excursion at 2 mg/kg, po administered 1 hr before dextrose challenge measured by intraperitoneal glucose tolerance test; format: functional; design: scale not given: the % may be the effect or the level left; in short: as §1
[30] = Activation of glucose-stimulated insulin secretion in C57BL/6J mouse pancreatic islets at 10 uM after 1 hr by ELISA in presence of 16 mM glucose and 50 nM sst3 agonist octreotide; format: functional; settings: Pancreatic islet; in short: as §4
[31] = biological target: Somatostatin receptor type 4 (Homo sapiens, UniProt P31391); experiment: Binding affinity to human SST4 receptor expressed in CHO cells; format: cell-based
Somatostatin receptor type 4 (Homo sapiens, UniProt P31391), sequence (P31391 whole entry): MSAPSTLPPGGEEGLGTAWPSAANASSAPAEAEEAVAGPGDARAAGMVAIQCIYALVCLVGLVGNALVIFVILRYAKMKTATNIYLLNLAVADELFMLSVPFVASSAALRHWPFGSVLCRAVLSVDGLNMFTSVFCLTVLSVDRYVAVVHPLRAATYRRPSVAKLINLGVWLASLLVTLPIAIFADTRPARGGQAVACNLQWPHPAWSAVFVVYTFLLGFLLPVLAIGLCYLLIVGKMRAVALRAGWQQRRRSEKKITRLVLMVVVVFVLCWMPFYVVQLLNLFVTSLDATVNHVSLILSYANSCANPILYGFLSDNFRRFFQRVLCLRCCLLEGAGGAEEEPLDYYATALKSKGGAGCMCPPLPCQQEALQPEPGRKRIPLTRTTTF

[32] = Inhibition of glucose-stimulated insulin secretion in C57BL/6J mouse pancreatic islets at 50 nM after 1 hr by ELISA; format: functional, Pancreatic islet; design: scale not given: the % may be the effect or the level left
In short: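 Islets isolated from normal C57BL/6J mice were incubated at basal (2 mM) and stimulatory (16 mM) glucose, and insulin secretion was measured. DMSO served as the negative control and GLP-1 at 10 nM as the positive control. n = 4.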

[33] = biological target: Voltage-gated inwardly rectifying potassium channel KCNH2 (Homo sapiens, UniProt Q12809); experiment: Displacement of [35S]MK499 from human Erg expressed in HEK293 cells after 60 mins by scintillation counting; format: cell-based
Voltage-gated inwardly rectifying potassium channel KCNH2, sequence (Q12809 whole entry): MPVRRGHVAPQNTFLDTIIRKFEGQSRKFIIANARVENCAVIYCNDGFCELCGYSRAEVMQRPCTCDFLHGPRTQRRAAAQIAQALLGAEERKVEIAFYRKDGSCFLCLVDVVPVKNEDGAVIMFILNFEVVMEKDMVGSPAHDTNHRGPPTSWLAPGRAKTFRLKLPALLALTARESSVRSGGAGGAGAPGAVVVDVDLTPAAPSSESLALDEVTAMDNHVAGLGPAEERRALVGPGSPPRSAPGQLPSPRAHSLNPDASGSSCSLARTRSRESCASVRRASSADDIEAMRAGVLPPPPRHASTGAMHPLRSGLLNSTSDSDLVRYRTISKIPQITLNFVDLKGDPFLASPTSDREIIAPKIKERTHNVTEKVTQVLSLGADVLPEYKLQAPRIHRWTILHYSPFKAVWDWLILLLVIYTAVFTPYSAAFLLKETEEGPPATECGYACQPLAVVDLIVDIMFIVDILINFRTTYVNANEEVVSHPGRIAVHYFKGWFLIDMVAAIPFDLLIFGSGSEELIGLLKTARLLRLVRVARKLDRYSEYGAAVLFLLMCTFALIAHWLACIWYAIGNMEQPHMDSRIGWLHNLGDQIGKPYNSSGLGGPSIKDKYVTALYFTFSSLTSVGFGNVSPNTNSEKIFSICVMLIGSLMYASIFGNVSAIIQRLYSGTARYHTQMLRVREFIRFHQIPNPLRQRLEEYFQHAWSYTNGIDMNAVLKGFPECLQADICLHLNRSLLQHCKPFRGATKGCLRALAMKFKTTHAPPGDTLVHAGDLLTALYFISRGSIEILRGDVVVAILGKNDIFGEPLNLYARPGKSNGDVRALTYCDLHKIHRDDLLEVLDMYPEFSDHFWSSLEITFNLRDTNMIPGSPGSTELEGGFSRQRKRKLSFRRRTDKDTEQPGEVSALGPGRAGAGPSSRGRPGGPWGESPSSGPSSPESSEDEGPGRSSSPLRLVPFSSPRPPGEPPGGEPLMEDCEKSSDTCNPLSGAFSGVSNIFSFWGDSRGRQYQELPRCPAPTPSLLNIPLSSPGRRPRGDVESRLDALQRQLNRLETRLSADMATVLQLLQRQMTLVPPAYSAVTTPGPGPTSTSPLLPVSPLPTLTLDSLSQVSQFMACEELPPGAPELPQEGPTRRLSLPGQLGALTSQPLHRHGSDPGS

c1ccc(-c2c[nH]c([C@H]3Cc4c([nH]c5ccccc45)C(C4CCCCC4)N3)n2)cc1 (some centres undefined)
half-life [1]: 8.4 min
bioavailability [2]: 15%
clearance [3]: 95 mL/min/kg
Vd [4]: 8.1 L/kg
Cmax [5]: 60 nM
IC50 [6]: 0.308 µM
AUC/dose (Mus musculus [7]): 0.07 µM·h/mg

CS(=O)(=O)N1CCC(C2N[C@@H](c3nc(-c4ccccc4)c[nH]3)Cc3c2[nH]c2ccccc32)CC1 (some centres undefined)
IC50 [8]: 0.044 µM

c1ccc(-c2c[nH]c([C@H]3Cc4c([nH]c5ccccc45)[C@@H](C4CCOCC4)N3)n2)cc1
Activity (Mus musculus [9]): 66%
Activity (Mus musculus [10]): 50%
IC50 [11]: 0.016 µM
IC50 [12]: 0.0089 µM
Activity (Mus musculus [13]): inactive
Activity (Mus musculus [14]): 67%
Activity (Mus musculus [15]): 26%
Activity (Mus musculus [16]): 78%
half-life [1]: 96 min
IC50 [8]: 0.014 µM
Activity (Mus musculus [17]): Dose-dependent effect
bioavailability [2]: 45%
Activity (Mus musculus [18]): inactive
clearance [3]: 15 mL/min/kg
Activity [19]: inactive
IC50 [20]: > 1 µM
Vd [4]: 1.6 L/kg
IC50 [21]: > 1 µM
IC50 [22]: > 1 µM
IC50 [23]: > 10 µM
IC50 [24]: 0.022 µM
Cmax [5]: 840 nM
IC50 [6]: 1.9 µM
Activity [25]: 44%
IC50 [26]: > 10 µM
AUC/dose (Mus musculus [7]): 1.3 µM·h/mg
IC50 [27]: > 10 µM
IC50 [28]: > 10 µM
Activity (Mus musculus [29]): 58%
Activity [30]: Active
IC50 [31]: > 1 µM

C[C@@H](O)[C@H](CO)NC(=O)[C@@H]1CSSC[C@H](NC(=O)[C@H](N)Cc2ccccc2)C(=O)N[C@@H](Cc2ccccc2)C(=O)N[C@H](Cc2c[nH]c3ccccc23)C(=O)N[C@@H](CCCCN)C(=O)N[C@@H]([C@@H](C)O)C(=O)N1 (H-[dF]CF[dW]KTC-{Threoninol(2S,3R)}; disulfide 2-7)
Activity [32]: 39%

c1ccc(-c2c[nH]c([C@H]3Cc4c([nH]c5ccccc45)[C@H](C4CCOCC4)N3)n2)cc1
IC50 [8]: 0.39 µM
IC50 [24]: 1.2 µM

CCCCC1(CCCC)N[C@@H](c2nc(-c3ccccc3)c[nH]2)Cc2c1[nH]c1ccccc21
clearance [3]: 126 mL/min/kg
IC50 [33]: 0.15 µM
IC50 [6]: 0.128 µM

CC(=O)N1CCC(C2N[C@@H](c3nc(-c4ccccc4)c[nH]3)Cc3c2[nH]c2ccccc32)CC1 (some centres undefined)
IC50 [8]: 0.016 µM
IC50 [33]: 9.8 µM
IC50 [24]: 0.046 µM

CNC(=O)N1CCC(C2N[C@@H](c3nc(-c4ccccc4)c[nH]3)Cc3c2[nH]c2ccccc32)CC1 (some centres undefined)
IC50 [8]: 0.035 µM
IC50 [33]: 0.24 µM
IC50 [24]: 0.18 µM

[O-][S+]1CCC(C2N[C@@H](c3nc(-c4ccccc4)c[nH]3)Cc3c2[nH]c2ccccc32)CC1 (single isomer, unassigned; isomer 2)
IC50 [8]: 0.021 µM
IC50 [33]: 0.1 µM
IC50 [24]: 0.024 µM
